Results on two compounds are retold here after ChEMBL document CHEMBL5620421, “2,6-Disubstituted 7-(naphthalen-2-ylmethyl)-7H-purines as a new class of potent antitubercular agents inhibiting DprE1” (Eur J Med Chem, 2023).

The term MIC99 denotes the lowest concentration that inhibits either 99% of growth or 99% of the strains tested, depending on the study. The solubility is the concentration that dissolves in the medium under given conditions. A high value points to a readily soluble substance.

Structures are written as SMILES. Values after ≈ are worked out from the molar mass of the structure shown. Active and inactive are the calls of the source. No cut-off for these calls is given here.

One series relates to Pseudomonas aeruginosa. The series can be described thus: Antibacterial activity against multidrug-resistant Pseudomonas aeruginosa A1245 assessed as inhibition of bacterial growth at 125 uM incubated for 24 to 48 hrs by microdilution broth method. The class given is functional, organism-based. To be noted: time 24-48 hrs. For orientation: Dilution methods test growth across graded concentrations, often in twofold steps.

For series [1], the system named is Staphylococcus aureus. The series can be described thus: Antibacterial activity against Staphylococcus aureus C1947 assessed as inhibition of bacterial growth at 125 uM incubated for 24 to 48 hrs by microdilution broth method. The class given is functional, organism-based. The note with it: time 24-48 hrs.
The next series has as its system Enterococcus faecium. The series can be described thus: Antibacterial activity against vancomycin-resistant Enterococcus faecium assessed as inhibition of bacterial growth at 125 uM incubated for 24 to 48 hrs by microdilution broth method. It counts as functional, organism-based. To be noted: time 24-48 hrs.
Series [2] relates to Staphylococcus aureus. The series can be described thus: Antibacterial activity against Staphylococcus aureus C1947 assessed as inhibition of bacterial growth incubated for 24 to 48 hrs by microdilution broth method. To be noted: time 24-48 hrs. It counts as functional, organism-based. In a few lines:
(§1)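 Clinical isolates kept at –70 °C and subcultured twice on Mueller-Hinton agar, using the second subculture. Broth microdilution in Mueller-Hinton broth at pH 7.4 with two-fold serial compound dilutions and DMSO ≤1% final. Inoculum was 10 μL of a 1.5 × 10⁸ CFU/mL suspension. Incubated at 36 °C ± 1 °C and read at 24 h and 48 h. MIC taken as 95% growth inhibition.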

In series [3] the test system is Staphylococcus epidermidis. The series can be described thus: Antibacterial activity against Staphylococcus epidermidis C1936 assessed as inhibition of bacterial growth incubated for 24 to 48 hrs by microdilution broth method. The note with it: time 24-48 hrs. The class given is functional, organism-based. In a few lines:
as §1

The test system of the next series is Mycobacterium kansasii. The series can be described thus: Antitubercular activity against Mycobacterium kansasii CNCTC My 235/80 assessed as inhibition of bacterial growth measured after 7 days of incubation by Sulas semisynthetic medium based assay. The class given is functional. To be noted: CNCTC My 235/80, 168 h, time 7 day. In a few lines: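 Micromethod in Sula's semisynthetic medium. MIC is the lowest concentration inhibiting >99% of the mycobacterial population. Isoniazid was the standard.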

The subject of series [4] is Klebsiella pneumoniae. The series can be described thus: Antibacterial activity against ESBL negative Klebsiella pneumoniae C1950 assessed as inhibition of bacterial growth incubated for 24 to 48 hrs by microdilution broth method. The class given is functional, organism-based. To be noted: time 24-48 hrs. In a few lines: as §1
For series [5], the system named is Mycobacterium tuberculosis. The series can be described thus: Antimycobacterial activity against MDR clinical isolate Mycobacterium tuberculosis PRAHA 131 assessed as inhibition of mycobacterial growth measured after 14 to 21 days of incubation by Sulas semisynthetic medium based assay. The class given is functional. The note with it: time 14-21 day. In a few lines:
(§2)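 Clinical MDR/XDR M. tuberculosis isolates were tested by the Sula's semisynthetic medium micromethod. Compounds in DMSO at 1000 to 0.5 μmol/L, in twofold-type steps. Incubation at 37 °C, read at 14 and 21 days. MIC99 is the lowest concentration inhibiting >99% of growth. Drug resistance or susceptibility of each isolate is to amikacin, clofazimine, gentamicin, ofloxacin, streptomycin and the others listed.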

A short description of series [6]: Aqueous solubility of compound incubated for 20 mins by UV-Visible spectrophotometric analysis. The class given is physicochemical. The note with it: buffer. In a few lines:
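Solubility in ultrapure water containing 5% DMSO. Absorbance taken at each compound's λmax and compared with a six-point calibration made by serial dilution of a 50 μM standard, fitted by linear regression. Over-saturated solutions were sonicated at 37 °C for 10 min and centrifuged at 8000 RPM for 10 min. Supernatant absorbance was read, after dilution with 5% DMSO/water if above the calibration range.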

Series [7] concerns Klebsiella pneumoniae. The series can be described thus: Antibacterial activity against ESBL positive Klebsiella pneumoniae C1914 assessed as inhibition of bacterial growth at 125 uM incubated for 24 to 48 hrs by microdilution broth method. It counts as functional, organism-based. To be noted: time 24-48 hrs.
Series [8] is described as follows: Selectivity index, ratio of IC50 for cytotoxicity against human HepG2 cells by MTT assay to MIC99 for antitubercular activity against Mycobacterium tuberculosis CNCTC My 331/88 (H37Rv) assessed as inhibition of bacterial growth measured after 14 days of incubation. It counts as functional. To be noted: time 14 day. In a few lines: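 HepG2 cells, 15 × 10³/well, were attached overnight and exposed 24 h to serial dilutions (DMSO ≤1%). Read by MTT at 0.5 mg/mL for 1 h and 570 nm. IC50 from 4-parameter regression, three independent experiments in triplicate. SI is HepG2 IC50 divided by H37Rv MIC99.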

For series [9], the system named is Staphylococcus aureus. The series can be described thus: Antibacterial activity against methicilin-resistant Staphylococcus aureus C1923 assessed as inhibition of bacterial growth at 125 uM incubated for 24 to 48 hrs by microdilution broth method. It counts as functional, organism-based. The note with it: time 24-48 hrs.
Series [10] relates to Escherichia coli. The series can be described thus: Antibacterial activity against Escherichia coli A1235 assessed as inhibition of bacterial growth at 125 uM incubated for 24 to 48 hrs by microdilution broth method. It counts as functional, organism-based. The note with it: time 24-48 hrs.
In series [11] the test system is Staphylococcus aureus. The series can be described thus: Antibacterial activity against methicilin-resistant Staphylococcus aureus C1923 assessed as inhibition of bacterial growth incubated for 24 to 48 hrs by microdilution broth method. The class given is functional, organism-based. The note with it: time 24-48 hrs. In a few lines:
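Clinical isolates, stored at −70 °C, were passaged twice on Mueller-Hinton agar. Broth microdilution in Mueller-Hinton broth, pH 7.4, with twofold serial dilutions. DMSO was at most 1% final. Inoculum 1.5 × 10⁸ CFU/mL suspension. MIC is 95% growth inhibition, read after 24 and 48 h at 36 °C.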

In series [12] the test system is Staphylococcus epidermidis. The series can be described thus: Antibacterial activity against Staphylococcus epidermidis C1936 assessed as inhibition of bacterial growth at 125 uM incubated for 24 to 48 hrs by microdilution broth method. It counts as functional, organism-based. To be noted: time 24-48 hrs.
Series [13] deals with Mycobacterium tuberculosis. The series can be described thus: Antimycobacterial activity against XDR clinical isolate Mycobacterium tuberculosis 8666/2010 assessed as inhibition of mycobacterial growth measured after 14 to 21 days of incubation by Sulas semisynthetic medium based assay. To be noted: time 14-21 day. The class given is functional. In a few lines:
as §2

Series [14] concerns Klebsiella pneumoniae. The series can be described thus: Antibacterial activity against ESBL negative Klebsiella pneumoniae C1950 assessed as inhibition of bacterial growth at 125 uM incubated for 24 to 48 hrs by microdilution broth method. The class given is functional, organism-based. To be noted: time 24-48 hrs.
Series [15] relates to Escherichia coli. The series can be described thus: Antibacterial activity against Escherichia coli A1235 assessed as inhibition of bacterial growth incubated for 24 to 48 hrs by microdilution broth method. It counts as functional, organism-based. The note with it: time 24-48 hrs. In a few lines: as §1
Series [16] has as its system Mycobacterium tuberculosis. The series can be described thus: Antimycobacterial activity against XDR clinical isolate Mycobacterium tuberculosis 9449/2007 assessed as inhibition of mycobacterial growth measured after 14 to 21 days of incubation by Sulas semisynthetic medium based assay. It counts as functional. To be noted: time 14-21 day. In a few lines:
as §2

In series [17] the test system is Mycobacterium tuberculosis. The series can be described thus: Antimycobacterial activity against XDR clinical isolate Mycobacterium tuberculosis PRAHA 131 assessed as inhibition of mycobacterial growth measured after 14 to 21 days of incubation by Sulas semisynthetic medium based assay. The class given is functional. To be noted: time 14-21 day. In a few lines:
as §2

Series [18] relates to Mycobacterium tuberculosis. The series can be described thus: Antimycobacterial activity against MDR clinical isolate Mycobacterium tuberculosis 8666/2010 assessed as inhibition of mycobacterial growth measured after 14 to 21 days of incubation by Sulas semisynthetic medium based assay. It counts as functional. The note with it: time 14-21 day. In a few lines: as §2

On to `CCNc1nc(N2CCOCC2)nc2ncn(Cc3ccc4ccccc4c3)c12`, for which the outcome (in the series on Pseudomonas aeruginosa; in the series with Staphylococcus aureus [1]; in the series on Enterococcus faecium; with Staphylococcus aureus [2]; in [3]; with Klebsiella pneumoniae [4]) was inactive. Further, the result (in the series on Klebsiella pneumoniae [7]; in the series with Staphylococcus aureus [9]; with Escherichia coli [10]; in the series with Staphylococcus aureus [11]; in series [12]; in the series on Klebsiella pneumoniae [14]) was inactive. Further, the result with Escherichia coli [15] was inactive. In addition, the MIC99 with Mycobacterium kansasii turned out to be 4 µM (≈ 1.55 µg/mL); in [5], 2 µM (≈ 0.777 µg/mL); in series [13], 2 µM (≈ 0.777 µg/mL); in series [16] it was 4 µM (≈ 1.55 µg/mL); in [17], 4 µM (≈ 1.55 µg/mL); in [18], 2 µM (≈ 0.777 µg/mL). For the same compound, in series [6], the concentration in solution (solubility at 20 min) was 150 µM (≈ 58.4 µg/mL). In addition, the “Selectivity Index” value in series [8] was 63.88.
In the case of `CCOc1nc(N2CCOCC2)nc2ncn(Cc3ccc4ccccc4c3)c12`, the result (with Pseudomonas aeruginosa; in the series with Staphylococcus aureus [1]; in the series with Enterococcus faecium; in the series with Staphylococcus aureus [2]; in series [3]; in the series with Klebsiella pneumoniae [4]) was inactive. In addition, the outcome (in the series on Klebsiella pneumoniae [7]; in the series with Staphylococcus aureus [9]; in the series on Escherichia coli [10]; in the series with Staphylococcus aureus [11]; in series [12]; in the series with Klebsiella pneumoniae [14]) was inactive. Further, the result in the series on Escherichia coli [15] was inactive. For the same compound, the MIC99 in the series on Mycobacterium kansasii worked out at 8 µM (≈ 3.12 µg/mL); in [5] it was 2 µM (≈ 0.779 µg/mL); in series [13], 2 µM (≈ 0.779 µg/mL); in series [16], 4 µM (≈ 1.56 µg/mL); in [17] it was 4 µM (≈ 1.56 µg/mL); in [18], 2 µM (≈ 0.779 µg/mL). In addition, the concentration in solution in series [6] (solubility at 20 min) was 81.3 µM (≈ 31.7 µg/mL). Further, the “Selectivity Index” value in [8] is listed as 43.45.
